Measurements published in ChEMBL document CHEMBL1124108, “Antihypertensive thiadiazoles. 2. Vasodilator activity of some 2-aryl-5-guanidino-1,3,4-thiadiazoles” (1988).

What was measured:
[1] = test system: Rattus norvegicus; test: Maximum percentage reduction in mean blood pressure in metacorticoid (DOCA) hypertensive rats at a standard oral dose of 100 mg/kg; assay type: functional
In short: (§1)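 Rats were DOCA hypertensive. For oral dosing, food was withdrawn 18 h before; rats dosed ip were not starved. The vehicle was isotonic saline. Pressure was recorded by transducer under minimal restraint: twice before dosing, then at 1, 2, 3, 5 and 22 h. MABP was taken as diastolic + one-third pulse pressure. The value is the maximum % fall from the mean of the two pretreatment readings, n = 3-5.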

[2] = test system: Rattus norvegicus; test: Maximum percentage reduction in mean arterial blood pressure in metacorticoid (DOCA) hypertensive rats at a standard oral dose of 100 mg/kg; assay type: functional; in short: as §1
[3] = test system: Rattus norvegicus; test: Maximum percentage reduction in mean blood pressure in metacorticoid (DOCA) hypertensive rats at a standard oral dose of 100 mg/kg; IA = Inactive;Maximum percentage fall in MABP <10%; assay type: functional, organism-based; set-up: dose 100 mg/kg; in short: as §1
[4] = organism: Rattus norvegicus; test: Increase in diastolic blood pressure for 6 Htz electrical stimulation in the pithed rats; assay type: functional, Artery
In short: (§2)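 Male rats (200-300 g) were given drug or isotonic saline ip, in groups of five, 2 h before pithing (one reference agent 1 h before). Doses were 50 or 25 mg/kg, or 5 mg/kg for the reference agent. Rats were put under halothane, tracheally cannulated, pithed through the left orbit and ventilated with room air at 50 strokes/min. After iv tubocurarine (1 mg/kg), the whole sympathetic outflow was stimulated at 1, 3 or 6 Hz (0.5 ms, 20 V, 15 s). The rise in diastolic pressure was recorded in mmHg.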

[5] = organism: Rattus norvegicus; test: Increase in diastolic blood pressure for 3 Htz electrical stimulation in the pithed rats; assay type: functional, Artery; in short: as §2
[6] = test system: Rattus norvegicus; test: Increase in diastolic blood pressure for 0.1 ug/kg intravenous dosing of angiotensin in pithed rats; assay type: functional, Artery
In short: (§3)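 The pithed-rat preparation was used: male rats (200-300 g) got drug or isotonic saline ip in groups of five, 2 h beforehand (one reference agent 1 h). Doses were 50, 25 or 5 mg/kg. Rats were under halothane, cannulated, pithed and ventilated with room air. Noradrenaline (0.1-1.0 µg/kg) or angiotensin (0.03-0.3 µg/kg) was injected iv, and the increase in diastolic pressure was recorded in mmHg.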

[7] = test system: Rattus norvegicus; test: Increase in diastolic blood pressure for 0.1 ug/kg intravenous dosing of noradrenaline in pithed rats; assay type: functional, Artery; in short: as §3
[8] = test system: Rattus norvegicus; test: Increase in diastolic blood pressure for 0.3 ug/kg intravenous dosing of angiotensin in pithed rats; assay type: functional, Artery; in short: as §3
[9] = organism: Rattus norvegicus; test: Increase in diastolic blood pressure for 1 Htz electrical stimulation in the pithed rats; assay type: functional, Artery; in short: as §2
[10] = test system: Rattus norvegicus; test: Increase in diastolic blood pressure for 0.3 ug/kg intravenous dosing of noradrenaline in pithed rats; assay type: functional, Artery; in short: as §3
[11] = test system: Rattus norvegicus; test: Maximum percentage reduction in mean blood pressure in metacorticoid (DOCA) hypertensive rats at a standard oral dose of 50 mg/kg; assay type: functional; in short: as §1
[12] = test system: Rattus norvegicus; test: Increase in diastolic blood pressure for 0.03 ug/kg intravenous dosing of angiotensin in pithed rats; assay type: functional, Artery; in short: as §3
[13] = test system: Rattus norvegicus; test: Increase in diastolic blood pressure for 1.0 ug/kg intravenous dosing of noradrenaline in pithed rats; assay type: functional, Artery; in short: as §3
[14] = test system: Rattus norvegicus; test: Summation of percentage reductions, compared to pretreatment controls, in MABP of DOCA hypertensive rats at 1,2,3,5,8 hr after the 50 mg/kg oral dose.; assay type: functional
In short: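 DOCA hypertensive rats (n = 5) were dosed orally. MABP (diastolic + one-third pulse pressure) was read before dosing and at 1, 2, 3, 5 and 8 h. The value is the sum of the % reductions from pretreatment control over these five time points.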

For `CCCCC/N=C(/N)Nc1nnc(-c2ccccc2C)s1.Cl`, the Reduction [1] was 23%.

In the case of `Cc1ccccc1-c1nnc(NC(=N)NC2CCCC2)s1.Cl`, the Reduction [1] is reported as 20%.

`Cc1ccsc1-c1nnc(N=C(N)N)s1.Cl` was tested, and the Reduction [1] was 14%.

Molecule `Cl.Ic1ccccc1-c1nnc(NC2=NCCN2)s1` has a Reduction [2] of 33%.

In the case of `Cc1ccccc1-c1nnc(NC(=N)Nc2ccccc2)s1`, the Reduction [3] is reported as “Not significant”.

Work on `C[S+]([O-])c1ccccc1-c1nnc(N=C(N)N)s1.Cl` (centres undefined) yielded a Reduction [1] of 15%.

With `Cc1cccc(C)c1-c1nnc(N=C(N)N)s1` the Reduction [3] was “Not significant”.

In the case of `Cc1cccc(-c2nnc(N=C(N)N)s2)c1.Cl`, the Reduction [1] is reported as 19%.

`N=C(N)Nc1nnc(C2CCCCC2)s1` was tested, and the Reduction [3] was “Not significant”.

`N=C(N)Nc1nnc(-c2ccccc2O)s1` was tested, and the Reduction [3] was “Not significant”.

`C/N=C(/NC)Nc1nnc(-c2ccccc2C)s1.Cl` showed a Reduction [1] of 27%.

Work on `Cl.N=C(N)Nc1nnc(-c2ccccn2)s1` yielded a Reduction [1] of 19%.

`Cc1ccccc1-c1nnc(N=C2N(C)CCN2C)s1` was tested, and the Reduction [3] was “Not significant”.

`COCC/N=C(/N)Nc1nnc(-c2ccc(C)cc2C)s1.Cl` gave a Reduction [1] of 31%.

In the case of `Cc1cccc(-c2nnc(N=C(N)N)s2)c1C.Cl`, the Reduction [1] is reported as 14%.

`Cc1ccccc1-c1nnc(N/C(N)=N\CCCN(C)C)s1.Cl` gave a Reduction [2] of 20%.

For `CC(=O)NCC/N=C(/N)Nc1nnc(-c2ccccc2C)s1`, the Reduction [2] was 21%.

Work on `CCC[S+]([O-])c1ccccc1-c1nnc(N=C(N)N)s1.Cl` (centres undefined) yielded a Reduction [1] of 13%.

`CSc1ccccc1-c1nnc(N=C(N)N)s1.Cl` showed a Reduction [1] of 13%.

In the case of `CCCC/N=C(/NC)Nc1nnc(-c2ccccc2C)s1.Cl`, the Reduction [1] is reported as 28%.

Work on `Cc1cc(C)cc(-c2nnc(N=C(N)N)s2)c1.Cl` yielded a Reduction [1] of 18%.

Molecule `CCOCC/N=C(/N)Nc1nnc(-c2ccccc2C)s1.Cl` has a Reduction [1] of 34%.

`CC(C)(C)c1ccccc1-c1nnc(N=C(N)N)s1` was tested, and the Reduction [1] was 22%.

In the case of `Cc1ccccc1-c1nnc(NC(=N)N(C)CC(C)O)s1.Cl` (centres undefined), the Reduction [1] is reported as 21%.

With `Cl.N=C(N)Nc1nnc(-c2cccc3ccccc23)s1` the Reduction [1] was 20%.

Work on `COCCC/N=C(/N)Nc1nnc(-c2ccccc2C)s1.Cl` yielded a Reduction [1] of 33%.

In the case of `Cl.N=C(N)Nc1nnc(-c2ccccc2Br)s1`, the “Increase in blood pressure” value [4] is reported as 38 mmHg, the “Increase in blood pressure” value [5] is reported as 31 mmHg and the “Increase in blood pressure” value [6] is reported as 7 mmHg. The “Increase in blood pressure” value [7] was 13 mmHg, the “Increase in blood pressure” value [8] was 17 mmHg and the Reduction [1] was 41%. For the same molecule, the “Increase in blood pressure” value [9] was 17 mmHg, the “Increase in blood pressure” value [10] was 27 mmHg and the Reduction [11] was 29%. For the same molecule, the “Increase in blood pressure” value [12] was 3 mmHg and the “Increase in blood pressure” value [13] was 50 mmHg.

In the case of `CCC/N=C(/N)Nc1nnc(-c2ccccc2C)s1.Cl`, the Reduction [1] is reported as 32%.

For `CO/N=C(/N)Nc1nnc(-c2ccccc2C)s1.Cl`, the Reduction [2] was 29%.

For `Cc1ccc(-c2nnc(N=C(N)N)s2)c(C)c1`, the Reduction [3] was “Not significant”.

In the case of `Cc1ccccc1-c1nnc(N/C(N)=N\C(C)C)s1.Cl`, the Reduction [2] is reported as 23%.

With `Cc1ccccc1-c1nnc(NC2=NCCN2C)s1` the Reduction [3] was “Not significant”.

For `N=C(N)Nc1nnc(-c2ccc([N+](=O)[O-])cc2)s1`, the Reduction [3] was “Not significant”.

In the case of `CCCOc1ccccc1-c1nnc(N=C(N)N)s1.Cl`, the Reduction [1] is reported as 12%.

`Cc1ccccc1-c1nnc(NN)s1` was tested, and the Reduction [11] was 48% and the “Summation MABP” value [14] was 206.

`Cl.N=C(N)Nc1nnc(-c2cccs2)s1` showed a Reduction [1] of 32%.

With `Cc1ccccc1-c1nnc(NC(=N)NCCCO)s1.Cl` the Reduction [1] was 24%.

`Cc1ccc(-c2nnc(NC3=NCCN3)s2)c(C)c1.Cl` gave a Reduction [2] of 24%.

`COc1cccc(-c2nnc(N=C(N)N)s2)c1` was tested, and the Reduction [3] was “Not significant”.

In the case of `Cc1ccccc1-c1nnc(NC(=N)N2CCN(C)CC2)s1.Cl`, the Reduction [1] is reported as 18%.

In the case of `Cl.N=C(N)Nc1nnc(-c2ccccc2)s1`, the Reduction [2] is reported as 30%.

For `Cc1ccccc1-c1nnc(NC2=NC(C)(C)CN2)s1.Cl`, the Reduction [2] was 15%.

In the case of `N=C(N)Nc1nnc(-c2ccccc2-c2ccccc2)s1`, the Reduction [3] is reported as “Not significant”.
